Data on ten compounds can be found in ChEMBL document CHEMBL1146946, “Synthesis of novel benzofuran isoxazolines as protein tyrosine phosphatase 1B inhibitors” (Bioorg Med Chem Lett, 2006).

Each structure is given as a SMILES string.

The target of assay [1] is T1, Tyrosine-protein phosphatase non-receptor type 1 (Homo sapiens) (UniProt P18031).
T1 sequence (whole entry): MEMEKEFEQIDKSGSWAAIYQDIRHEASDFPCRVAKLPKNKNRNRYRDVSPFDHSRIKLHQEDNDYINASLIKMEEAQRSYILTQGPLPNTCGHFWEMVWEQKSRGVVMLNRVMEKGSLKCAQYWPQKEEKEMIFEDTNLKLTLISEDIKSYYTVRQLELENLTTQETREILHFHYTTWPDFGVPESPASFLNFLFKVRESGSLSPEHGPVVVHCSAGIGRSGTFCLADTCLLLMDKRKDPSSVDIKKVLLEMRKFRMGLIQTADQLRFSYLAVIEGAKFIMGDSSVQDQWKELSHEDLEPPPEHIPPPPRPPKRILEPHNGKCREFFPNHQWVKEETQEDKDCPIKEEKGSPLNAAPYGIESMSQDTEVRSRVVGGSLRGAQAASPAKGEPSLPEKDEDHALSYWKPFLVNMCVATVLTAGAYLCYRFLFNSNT
The assay can be described thus: Inhibition of PTP1B at 100 uM. The method, boiled down:
(§1)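 Test compound preincubated 10 min with enzyme in the reaction system before residual phosphatase activity was read. Substrate was 10 mM p-nitrophenylphosphate in 50 mM HEPES pH 7.0 with 1 mM each of EDTA and DTT. The reaction was stopped with 0.1 N NaOH and absorbance read at 410 nm. No-enzyme blanks run in parallel corrected for non-enzymic hydrolysis.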

The target in assay [2] is T2, Tyrosine-protein phosphatase non-receptor type 1 (Homo sapiens, UniProt P18031).
T2 sequence (P18031 whole entry): T1 sequence (whole entry)
Kind of assay: Inhibition of PTP1B. The method, boiled down:
as §1

The test system of assay [3] is Rattus norvegicus. Kind of assay: Antihyperglycemic activity in Streptozotocin-induced diabetic rat at 100 mg/kg. It is filed as functional.

In assay [1], `COc1c(C2=NOC(c3ccccc3)C2)ccc2occc12` (stereo unspecified) yielded an inhibition of 22.5%. Besides, in assay [2], it took 227 µM to reach half-maximal inhibition (IC50) and the Ki came to 45 µM.

In assay [1], `COc1c(C2=NOC(n3ccnc3)C2)ccc2occc12` (stereo unspecified) displayed an inhibition of 14.9%.

The compound `COc1ccc(C2CC(c3cc(OC)c4occc4c3OC)=NO2)cc1` (stereo unspecified) yielded an inhibition in assay [1] of 79.6%. In assay [2], this compound displayed an IC50 of 81 µM and a Ki of 32 µM.

On to `COC(=O)C1C(c2ccc3occc3c2OC)=NOC1c1ccccc1` (stereo unspecified), for which, in assay [1], the inhibition is 18.5%. In assay [2], the half-inhibitory concentration (IC50) amounted to 199 µM and the affinity, expressed as Ki, was 72.5 µM.

In turn, `COc1c(C2=NOC(c3ccncc3)C2)ccc2occc12` (stereo unspecified) came in with an inhibition in assay [1] of 14.7%.

`COc1ccc(C2CC(c3ccc4occc4c3OC)=NO2)cc1` (stereo unspecified) showed an inhibition in assay [1] of 49.1%. In assay [2], the IC50 is 150 µM and the affinity corresponds to a Ki of 27.5 µM.

`COc1c(C2=NOC(c3ccccn3)C2)cc(OC)c2occc12` (stereo unspecified) returned an inhibition in assay [1] of 18.4%.

`COc1c(C2=NOC(c3ccccn3)C2)ccc2occc12` (stereo unspecified) registered an inhibition in assay [1] of 17.4%.

Turning to `COc1c(-c2ccccc2)oc2c(ccc3occc32)c1=O` [KARANJIN], the inhibition in assay [1] was 15.8%. Further, in assay [3], testing at 100 mg/kg gave an inhibition in vivo of 35%.

For `COc1c(C2=NOC(c3ccccc3)C2)cc(OC)c2occc12` (stereo unspecified), the inhibition in assay [1] is 80.4%. In assay [2], the 50% inhibitory concentration (IC50) is 76 µM and the affinity corresponds to a Ki of 30 µM.

A word on the inhibition: it is the drop in the measured response relative to a control, in per cent. A higher inhibition goes with a response far below the control. A word on the IC50: it is the point on the concentration scale where inhibition reaches its midpoint. Read a low IC50 as inhibition by little substance. As a reminder, the Ki is a measure of affinity in units of concentration, obtained from inhibition or displacement. A word on the inhibition in vivo: it is the relative decrease from the control value, in per cent. A higher inhibition in vivo goes with a response far below the control.
